Data from ChEMBL document CHEMBL3108706, “Design, synthesis, and biological activity of novel dicoumarol glucagon-like peptide 1 conjugates” (J Med Chem, 2013).
Blank lines part the entries; values can stand above or below the compound they belong to. Activity calls are given as the source filed them. The rule behind the calls is not given here.

How the values were obtained:
Rattus norvegicus [1] = test: Anticoagulant activity in Sprague-Dawley rat assessed as activated […] time at 1 umol/kg, iv administered for 6 days measured on day 7 by coagulometric analysis (reference value: 26.5 +/- 0.81 secs); type: functional
Rattus norvegicus [2] = test: Anticoagulant activity in Sprague-Dawley rat assessed as thombin time at 1 umol/kg, iv administered for 6 days measured on day 7 by coagulometric analysis (reference value: 19.38 +/- 0.72 secs); type: functional
Rattus norvegicus [3] = test: Anticoagulant activity in Sprague-Dawley rat assessed as prothombin time at 1 umol/kg, iv administered for 6 days measured on day 7 by coagulometric analysis (reference value: 13.5 +/- 0.32 secs); type: functional
Rattus norvegicus [4] = test: Antidiabetic activity in Sprague-Dawley rat assessed as reduction of plasma glucose level at 25 nmol/kg, ip administered 0.5 hrs prior to glucose challenge by OGTT (reference value: 13.32 +/- 1.84 mM); type: functional
Rattus norvegicus [5] = test: Antidiabetic activity in Sprague-Dawley rat assessed as increase of plasma insulin level at 25 nmol/kg, ip administered 0.5 hrs prior to glucose challenge measured for 120 mins by ELISA; type: functional, organism-based
How it was run: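 SD rats (200−250 g, n = 6/group) were fasted 12 h and given compound ip (25 nmol/kg) or saline 0.5 h before oral glucose (10 g/kg). Tail-vein blood glucose was read with a meter at −30, 0, 15, 30, 45, 60, 90, 120 and 180 min. Insulin was measured by rat insulin ELISA. Mean ± SD.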

Rattus norvegicus [6] = test: Anticoagulant activity in Sprague-Dawley rat assessed as activated […] time at 150 nmol/kg, iv administered for 6 days measured on day 7 by coagulometric analysis (reference value: 26.5 +/- 0.81 secs); type: functional
[7] = Tmax in Sprague-Dawley rat at 15 nmol/kg, sc by LC-MS/MS analysis; type: ADME, organism-based; conditions: in vivo
Rattus norvegicus [8] = test: Anticoagulant activity in Sprague-Dawley rat assessed as prothombin time at 150 nmol/kg, iv administered for 6 days measured on day 7 by coagulometric analysis (reference value: 13.5 +/- 0.32 secs); type: functional
[9] = Half life in Sprague-Dawley rat plasma at 1000 ng/mL by LC-MS/MS analysis; type: ADME, cell-free
Mus musculus [10] = test: Antidiabetic activity in C57BL/6J-m+/+Leprdb (db/db) mouse assessed as reduction of blood glucose level at 50 nmol/kg, ip qd administered for 49 days followed by glucose challenge on day 52 measured up to 90 mins post glucose challenge by IPGTT; type: functional, organism-based
How it was run: (§1)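 Mice from the 49-day once-daily ip dosing study (db/db, n = 8/group) were tested by IPGTT on day 0 and day 52, 3 days after the last dose. They were fasted 18 h, challenged ip with 1 g/kg glucose, and tail-vein glucose was read with a meter at 0, 15, 30, 45, 60, 90 and 120 min.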

Rattus norvegicus [11] = test: Anticoagulant activity in Sprague-Dawley rat assessed as prothombin time at 25 nmol/kg, iv administered for 6 days measured on day 7 by coagulometric analysis (reference value: 13.5 +/- 0.32 secs); type: functional
[12] = Mean residence time in Sprague-Dawley rat at 15 nmol/kg, sc by LC-MS/MS analysis; type: ADME, organism-based; conditions: in vivo
[13] = Cmax in Sprague-Dawley rat at 15 nmol/kg, sc by LC-MS/MS analysis; type: ADME, organism-based; design: dose 15 nmol/kg, route subcutaneous; conditions: in vivo
Rattus norvegicus [14] = test: Anticoagulant activity in Sprague-Dawley rat assessed as thombin time at 25 nmol/kg, iv administered for 6 days measured on day 7 by coagulometric analysis (reference value: 19.38 +/- 0.72 secs); type: functional
Mus musculus [15] = test: Antidiabetic activity in ip dosed C57BL/6J-m+/+Leprdb (db/db) mouse assessed as suppression of body weight gain administered as qd measured over 7 weeks of drug treatment; type: functional, organism-based
How it was run: (§2)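 Male and female db/db mice (6 weeks, n = 8/group) were matched on HbA1c and given ip injections once daily for 49 days (25 or 50 nmol/kg; comparator 25 nmol/kg; saline controls). Wild-type C57BL/6 littermates served for normalization. HbA1c was measured weekly and body weight daily.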

Mus musculus [16] = test: Antidiabetic activity in C57BL/6J-m+/+Leprdb (db/db) mouse assessed as reduction of blood glucose level at 25 nmol/kg, ip qd administered for 49 days followed by glucose challenge on day 52 measured up to 90 mins post glucose challenge by IPGTT; type: functional, organism-based; how it was run: as §1
albumin = albumin (Homo sapiens, UniProt P02768); test: Binding affinity to human serum albumin at 100 ug/mL after 3 hrs relative to control; type: ADME; conditions: read-out: PB (converted)
Chain of albumin (P02768 whole entry): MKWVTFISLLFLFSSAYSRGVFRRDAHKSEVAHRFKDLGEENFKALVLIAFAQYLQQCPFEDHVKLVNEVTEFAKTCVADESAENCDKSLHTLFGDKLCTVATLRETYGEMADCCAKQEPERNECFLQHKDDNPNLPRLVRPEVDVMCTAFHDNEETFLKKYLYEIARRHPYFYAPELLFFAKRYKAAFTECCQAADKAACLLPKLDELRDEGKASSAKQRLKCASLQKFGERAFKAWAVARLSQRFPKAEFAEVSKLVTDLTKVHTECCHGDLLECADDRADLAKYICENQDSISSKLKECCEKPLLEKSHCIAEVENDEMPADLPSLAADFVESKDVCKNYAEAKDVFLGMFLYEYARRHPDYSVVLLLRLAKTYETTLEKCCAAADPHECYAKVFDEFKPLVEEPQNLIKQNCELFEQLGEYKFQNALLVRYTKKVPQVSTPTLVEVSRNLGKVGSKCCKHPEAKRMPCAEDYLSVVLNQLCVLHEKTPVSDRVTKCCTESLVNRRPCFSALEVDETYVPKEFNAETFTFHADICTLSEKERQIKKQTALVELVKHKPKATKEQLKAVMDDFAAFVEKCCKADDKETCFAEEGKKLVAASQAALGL
How it was run: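 Peptide at 100 μg/mL in PBS (50 μL) was incubated with HSA-conjugated Sepharose resin for 3 h at 25 °C, then centrifuged (1000 rpm, 10 min). Unbound peptide in the supernatant was quantified by micro BCA assay. Nonspecific adsorption was corrected with NHS-inactivated, albumin-free resin.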

[17] = target: Glucagon-like peptide 1 receptor (Homo sapiens, UniProt P43220); test: Activation of human GLP-1 receptor overexpressed in HEK293 cells assessed as cAMP accumulation after 20 mins by HTRF assay; type: functional, cell-based
Chain of Glucagon-like peptide 1 receptor (P43220 whole entry): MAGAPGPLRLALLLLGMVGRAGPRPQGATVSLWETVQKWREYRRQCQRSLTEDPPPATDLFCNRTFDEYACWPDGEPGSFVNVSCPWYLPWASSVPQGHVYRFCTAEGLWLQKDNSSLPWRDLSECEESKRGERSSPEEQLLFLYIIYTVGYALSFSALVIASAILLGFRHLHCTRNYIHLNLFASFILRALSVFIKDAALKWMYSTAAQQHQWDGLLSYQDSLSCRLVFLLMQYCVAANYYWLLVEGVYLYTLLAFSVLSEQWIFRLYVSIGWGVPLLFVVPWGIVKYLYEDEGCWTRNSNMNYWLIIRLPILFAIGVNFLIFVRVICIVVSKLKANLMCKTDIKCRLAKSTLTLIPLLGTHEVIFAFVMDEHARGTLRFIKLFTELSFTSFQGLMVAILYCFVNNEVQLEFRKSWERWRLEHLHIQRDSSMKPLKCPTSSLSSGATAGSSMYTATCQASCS

Rattus norvegicus [18] = test: Antidiabetic activity in Sprague-Dawley rat assessed as reduction of plasma glucose level at 25 nmol/kg, ip administered 0.5 hrs prior to glucose challenge measured at 15 to 60 mins by OGTT; type: functional, organism-based
Mus musculus [19] = test: Antidiabetic activity in C57BL/6J-m+/+Leprdb (db/db) mouse assessed as reduction of blood glucose AUC (0 to 48 hrs) at 25 nmol/kg, ip administered for 0.5 hrs; type: functional, organism-based
How it was run: (§3)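 Non-fasted male db/db mice (7 weeks, free access to food and water) got a single ip injection (25 or 150 nmol/kg) or saline. Mean ± SD, n = 6.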

Mus musculus [20] = test: Hypoglycemic activity in C57BL/6J-m+/+Leprdb (db/db) mouse assessed as time required to reduce plasma glucose level below 8.35 mM at 25 nmol/kg, ip administered for 0.5 hrs; type: functional; how it was run: as §3
Mus musculus [21] = test: Hypoglycemic activity in C57BL/6J-m+/+Leprdb (db/db) mouse assessed as reduction of plasma glucose level at 25 nmol/kg, ip administered 0.5 hrs prior to glucose challenge measured at 21.5 hrs by IPGTT (reference value: >30 mM); type: functional
Rattus norvegicus [22] = test: Antidiabetic activity in Sprague-Dawley rat assessed as increase of plasma insulin level at 25 nmol/kg, ip administered 0.5 hrs prior to glucose challenge measured at 45 mins by ELISA; type: functional
Mus musculus [23] = test: Hypoglycemic activity in C57BL/6J-m+/+Leprdb (db/db) mouse assessed as reduction of plasma glucose level at 25 nmol/kg, ip administered 0.5 hrs prior to glucose challenge measured at 21.5 to 24 hrs by IPGTT; type: functional, organism-based
Rattus norvegicus [24] = test: Anticoagulant activity in Sprague-Dawley rat assessed as thombin time at 150 nmol/kg, iv administered for 6 days measured on day 7 by coagulometric analysis (reference value: 19.38 +/- 0.72 secs); type: functional
Mus musculus [25] = test: Antidiabetic activity in C57BL/6J-m+/+Leprdb (db/db) mouse assessed as reduction of HbA1c level at 25 to 50 nmol/kg, ip qd measured over 7 weeks of drug treatment; type: functional, organism-based; how it was run: as §2
Rattus norvegicus [26] = test: Anticoagulant activity in Sprague-Dawley rat assessed as activated […] time at 25 nmol/kg, iv administered for 6 days measured on day 7 by coagulometric analysis (reference value: 26.5 +/- 0.81 secs); type: functional
Mus musculus [27] = test: Hypoglycemic activity in C57BL/6J-m+/+Leprdb (db/db) mouse assessed as time required to reduce plasma glucose level below 8.35 mM at 150 nmol/kg, ip administered for 0.5 hrs; type: functional
How it was run: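 Non-fasted male db/db mice (7 weeks, free access to food and water) got a single ip injection (25 or 150 nmol/kg) or saline. Glucose AUC0−48h and the time for glucose to return below 8.35 mM were derived. Mean ± SD, n = 6.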

Mus musculus [28] = test: Hypoglycemic activity in C57BL/6J-m+/+Leprdb (db/db) mouse assessed as reduction of plasma glucose level at 25 nmol/kg, ip administered 0.5 hrs prior to glucose challenge measured up to 17 hrs by IPGTT (reference value: >30 mM); type: functional
Rattus norvegicus [29] = test: AUC (0 to infinity) in Sprague-Dawley rat at 15 nmol/kg, sc by LC-MS/MS analysis; type: ADME, organism-based, Plasma; design: dose 15 nmol/kg, route subcutaneous, time infinity; conditions: in vivo
Mus musculus [30] = test: Hypoglycemic activity in C57BL/6J-m+/+Leprdb (db/db) mouse assessed as reduction of plasma glucose level at 25 nmol/kg, ip administered 0.5 hrs prior to glucose challenge measured after 18 to 21 hrs by IPGTT (reference value: >30 mM); type: functional
Mus musculus [31] = test: Antidiabetic activity in C57BL/6J-m+/+Leprdb (db/db) mouse assessed as reduction of blood glucose level at 50 nmol/kg, ip qd administered for 49 days followed by glucose challenge on day 52 measured after 120 mins post glucose challenge by IPGTT; type: functional, organism-based; how it was run: as §1
Rattus norvegicus [32] = test: Antidiabetic activity in Sprague-Dawley rat assessed as increase of plasma insulin level at 25 nmol/kg, ip administered 0.5 hrs prior to glucose challenge measured at 15 mins by ELISA; type: functional
[33] = Elimination half life in Sprague-Dawley rat at 15 nmol/kg, sc by LC-MS/MS analysis; type: ADME, organism-based; conditions: in vivo, read-out: beta t1/2 (converted)
Mus musculus [34] = test: Antidiabetic activity in C57BL/6J-m+/+Leprdb (db/db) mouse assessed as reduction of blood glucose level at 25 nmol/kg, ip qd administered for 49 days followed by glucose challenge on day 52 measured after 120 mins post glucose challenge by IPGTT; type: functional, organism-based; how it was run: as §1

Compound: O=c1oc2ccccc2c(O)c1Cc1c(O)c2ccccc2oc1=O [DICUMAROL]
APTT (Rattus norvegicus [1]): 56.36 s
TT (Rattus norvegicus [2]): 36.85 s
PT (Rattus norvegicus [3]): 25.22 s

Tmax [7]: 1.82 h
half-life at 1000 ng/mL [9]: 67.9 h
MRT [12]: 33.8 h
Cmax [13]: 880 ng/mL
fraction unbound at 3 h, 100 ug/mL (albumin): 0.036
EC50 [17]: 0.0368 nM
AUC (Rattus norvegicus [29]): 40600 ng·h/mL
half-life [33]: 22.1 h
Compound: CC[C@H](C)[C@H](NC(=O)[C@H](Cc1ccccc1)NC(=O)[C@H](CCC(=O)O)NC(=O)[C@H](CCCCN)NC(=O)[C@H](C)NC(=O)[C@H](C)NC(=O)[C@H](CCC(N)=O)NC(=O)CNC(=O)[C@H](CCC(=O)O)NC(=O)[C@H](CC(C)C)NC(=O)[C@H](Cc1ccc(O)cc1)NC(=O)[C@H](CO)NC(=O)[C@H](CSC1CC(=O)N(CCCCCCCCCCCC(=O)Nc2ccc(C(c3c(O)c4ccccc4oc3=O)c3c(O)c4ccccc4oc3=O)cc2)C1=O)NC(=O)[C@@H](NC(=O)[C@H](CC(=O)O)NC(=O)[C@H](CO)NC(=O)[C@@H](NC(=O)[C@H](Cc1ccccc1)NC(=O)[C@@H](NC(=O)CNC(=O)[C@H](CCC(=O)O)NC(=O)CNC(=O)[C@@H](N)Cc1cnc[nH]1)[C@@H](C)O)[C@@H](C)O)C(C)C)C(=O)N[C@@H](C)C(=O)N[C@@H](Cc1c[nH]c2ccccc12)C(=O)N[C@@H](CC(C)C)C(=O)N[C@H](C(=O)N[C@@H](CCCCN)C(=O)NCC(=O)N[C@@H](CCCNC(=N)N)C(N)=O)C(C)C (stereo not given in full)
Activity (Rattus norvegicus [4]): 6.9 mM
Activity (Rattus norvegicus [5]): Active
APTT (Rattus norvegicus [6]): 26.38 s
PT (Rattus norvegicus [8]): 13.55 s
Activity (Mus musculus [10]): Active
PT (Rattus norvegicus [11]): 13.39 s
TT (Rattus norvegicus [14]): 19.63 s
Activity (Mus musculus [15]): Dose-dependent effect
Activity (Mus musculus [16]): Active
Activity (Rattus norvegicus [18]): Active
Activity (Mus musculus [19]): Active
Time (Mus musculus [20]): 24.7 h
Activity (Mus musculus [21]): 13.8 mM
Activity (Rattus norvegicus [22]): 582.08 pM
Activity (Mus musculus [23]): Active
TT (Rattus norvegicus [24]): 19.49 s
Activity (Mus musculus [25]): Active
APTT (Rattus norvegicus [26]): 26.39 s
Time (Mus musculus [27]): 35.8 h
Activity (Mus musculus [28]): <12 mM
Activity (Mus musculus [30]): <16 mM
Activity (Mus musculus [31]): inactive
Activity (Rattus norvegicus [32]): 1274.72 pM
Activity (Mus musculus [34]): inactive
